Test results taken from PubChem BioAssay AID623912 (Johns Hopkins Ion Channel Center, 2012).
The source made the active and inactive calls.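 Rule for the calls: active = peak KCNK3 inhibition above a set limit at some dose, plus a fitted dose-response curve; inactive = no KCNK3 inhibition, or no dose-response curve.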

The compounds below were run against Potassium channel subfamily K member 3 (Rattus norvegicus) (UniProt O54912) (assay: inhibition of rat KCNK3 channel, SAR follow-up, selectivity assay for KCNK9 inhibitor project, cell-based, FluxOR thallium flux, CRC set 2 (AID 623912)). Settings: KCNK3-expressing cells, FluxOR thallium flux fluorescence.
Chain of Potassium channel subfamily K member 3 (Rattus norvegicus) (O54912 whole entry, looked up): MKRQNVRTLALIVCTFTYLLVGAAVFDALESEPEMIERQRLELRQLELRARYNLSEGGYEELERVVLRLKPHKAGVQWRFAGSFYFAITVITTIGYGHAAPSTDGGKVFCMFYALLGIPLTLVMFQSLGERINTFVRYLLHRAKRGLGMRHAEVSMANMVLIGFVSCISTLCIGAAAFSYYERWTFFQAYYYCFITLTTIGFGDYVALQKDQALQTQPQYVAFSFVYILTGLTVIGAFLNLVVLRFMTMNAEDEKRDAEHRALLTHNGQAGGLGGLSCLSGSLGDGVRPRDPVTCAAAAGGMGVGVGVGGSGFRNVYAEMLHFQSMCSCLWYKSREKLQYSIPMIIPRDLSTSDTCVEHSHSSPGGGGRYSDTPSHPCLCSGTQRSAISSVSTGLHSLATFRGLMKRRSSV
Method in brief: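 Assay system: tetracycline-induced CHO cells expressing rat KCNK3 potassium channel. Probe or stimulus: Tl+/K+ sulfate stimulus buffer (5x stock). Dosing: concentration series of compound. Incubation: dye 90 min, compound 20 min, both room temperature. Measured by: FluxOR Tl+ flux fluorescence. Evaluation: IC50 from normalized flux signal. Replicates: duplicate or more.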

IC50 [nM] | Compound
3 | Cc1cccc(C(=O)Nc2cccc(NC(=O)c3cccc(Cl)c3)c2)c1
2200 | CC(C1CC2CCC1C2)n1c(-c2ccccc2F)n[nH]c1=S (configuration not stated)
148 | COc1cccc(OC)c1C(=O)Nc1cccc(NC(=O)c2cccc(C)c2)c1
4 | COc1ccccc1C(=O)Nc1cccc(NC(=O)c2ccccc2OC(F)(F)F)c1
341 | CC(C1CC2CCC1C2)n1c(-c2ccco2)n[nH]c1=S (configuration not stated)
1080 | CC(C1CC2CCC1C2)n1c(-c2cccn2C)n[nH]c1=S (configuration not stated)
7.46 | CCOc1ccccc1C(=O)Nc1cccc(NC(=O)c2cccc(C)c2)c1
29.4 | O=C(Nc1cccc(NC(=O)c2cccs2)c1)c1ccccc1
2050 | CC(C1CC2CCC1C2)n1c(-c2ccccc2Cl)n[nH]c1=S (configuration not stated)
11 | COc1ccccc1C(=O)Nc1cccc(NC(=O)c2cccc(C)c2)c1
68.3 | CCOc1ccccc1NC(=O)c1cccc(NC(=O)C2CCCC2)c1
5 | CCOc1ccccc1NC(=O)c1cccc(NC(=O)c2cccc(OC)c2)c1
31 | COc1cccc(C(=O)Nc2cccc(NC(=O)c3cccc(C)c3)c2)c1
15 | COc1cccc(-c2n[nH]c(=S)n2C(C)C2CC3CCC2C3)c1OC (configuration not stated)
850 | Cc1cccc(C(=O)Nc2cccc(C(=O)Nc3ccccc3)c2)c1
212 | COc1cccc(C(=O)Nc2cccc(NC(=O)c3ccccc3)c2)c1
912 | Cc1ccccc1-c1n[nH]c(=S)n1C(C)C1CC2CCC1C2 (configuration not stated)
134 | CCOc1ccccc1NC(=O)c1cccc(NC(=O)c2ccc(C)cc2)c1
2 | CCOc1ccccc1C(=O)Nc1cccc(NC(=O)c2ccccc2OC)c1
1450 | Cc1cccc(S(=O)(=O)Nc2cccc(NC(=O)c3ccccc3)c2)c1
206 | Cc1cccc(C(=O)Nc2cccc(NC(=O)c3ccccc3OCC(C)C)c2)c1
42 | COc1ccccc1NC(=O)c1cccc(NC(=O)c2ccccc2C(F)(F)F)c1
96.3 | Cc1cccc(C(=O)Nc2cccc(NC(=O)c3ccccc3)c2)c1
232 | CCOc1ccccc1NC(=O)c1cccc(NC(=O)c2cccc(C(F)(F)F)c2)c1
104 | Cc1ccccc1C(=O)Nc1cccc(NC(=O)c2ccccc2)c1

IC50 [nM] | Compound
217 | CCOc1ccccc1NC(=O)c1cccc(NC(=O)CC2CCCCC2)c1
90.8 | Cc1cccc(C(=O)Nc2cccc(NC(=O)c3ccccc3C)c2)c1
306 | O=C(Nc1cccc(NC(=O)c2ccc(F)cc2)c1)c1ccccc1
92.2 | CC(C)n1c(-c2ccco2)n[nH]c1=S
1330 | CCOc1ccccc1NC(=O)c1cccc(NC(=O)C2CCOC2)c1 (configuration not stated)
184 | Cc1cccc(C(=O)Nc2cccc(NC(=O)c3ccc(C(C)(C)C)cc3)c2)c1
300 | CCOc1ccccc1NC(=O)c1cccc(NC(=O)c2ccc(OC)cc2)c1
1320 | CCOc1ccccc1NC(=O)c1cccc(NC(=O)C(C)(C)C)c1
183 | Cc1cccc(C(=O)Nc2ccc(C(=O)Nc3ccccc3)cc2)c1
17 | CCOc1ccccc1NC(=O)c1cccc(NC(=O)c2cccc(C)c2)c1
83.9 | CCOc1ccccc1NC(=O)c1cccc(NC(=O)c2ccccc2Cl)c1
403 | CC(C1CC2CCC1C2)n1c(-c2ccccc2)n[nH]c1=S (configuration not stated)
7 | COc1ccccc1C(=O)Nc1cccc(NC(=O)c2ccccc2C(C)C)c1
20 | CC(C1CC2CCC1C2)n1c(-c2cccc(Cl)c2)n[nH]c1=S (configuration not stated)
1020 | CC(C1CC2CCC1C2)n1c(-c2cccnc2)n[nH]c1=S (configuration not stated)
3 | Cc1cccc(C(=O)Nc2cccc(NC(=O)c3cccs3)c2)c1
86 | COc1ccccc1NC(=O)c1cccc(NC(=O)CC2CCCC2)c1
114 | CCOc1ccccc1NC(=O)c1cccc(NC(=O)c2ccccc2OC(F)(F)F)c1
240 | CC(C1CC2CCC1C2)n1c(-c2ccc(Cl)cc2)n[nH]c1=S (configuration not stated)
139 | CCOc1ccccc1NC(=O)c1cccc(NC(=O)c2ccc(Cl)cc2)c1
181 | CC(C1CC2CCC1C2)n1c(-c2ccco2)n[nH]c1=O (configuration not stated)
120 | O=C(Nc1cccc(NC(=O)c2cccc(Cl)c2)c1)c1ccccc1
2 | CCOc1ccccc1C(=O)Nc1cccc(NC(=O)c2ccccc2C(F)(F)F)c1
64 | COc1ccccc1NC(=O)c1cccc(NC(=O)c2ccccc2)c1
108 | CCOc1ccccc1C(=O)Nc1cccc(NC(=O)C2CCCC2)c1

IC50 [nM] | Compound
311 | O=C(Nc1cccc(NC(=O)c2ccccc2Cl)c1)c1ccccc1
1290 | COc1cccc(-c2n[nH]c(=S)n2C(C)C2CC3CCC2C3)c1 (configuration not stated)
873 | CSc1nnc(-c2ccco2)n1C(C)C1CC2CCC1C2 (configuration not stated)
11 | Cc1cccc(C(=O)Nc2cccc(NC(=O)c3cccc(C(F)(F)F)c3)c2)c1
2270 | COc1ccc(C(=O)Nc2cccc(NC(=O)c3ccccc3)c2)cc1
202 | O=C(Nc1ccccc1Cl)c1cccc(NC(=O)C2CCCC2)c1
249 | O=C(Nc1cccc(NC(=O)c2ccncc2)c1)c1ccccc1
28.5 | Cc1cccc(C(=O)Nc2cccc(NC(=O)c3ccccc3OC(F)(F)F)c2)c1
770 | Cc1ccc(-c2n[nH]c(=S)n2C(C)C2CC3CCC2C3)cc1 (configuration not stated)
121 | CCOc1ccccc1NC(=O)c1cccc(NC(=O)c2ccccc2)c1
73 | COc1ccccc1C(=O)Nc1cccc(NC(=O)c2ccccc2C)c1
260 | Cc1cccc(C(=O)Nc2ccccc2NC(=O)c2ccccc2)c1
162 | O=C(Nc1cccc(NC(=O)c2ccsc2)c1)c1ccccc1
2080 | COc1ccc(C(=O)CSc2nnc(-c3ccco3)n2C(C)C2CC3CCC2C3)cc1OC (configuration not stated)
799 | O=C(Nc1cccc(NC(=O)c2ccoc2)c1)c1ccccc1
36.5 | O=C(Nc1cccc(NC(=O)c2ccco2)c1)c1ccccc1
11 | CC(C)c1ccccc1C(=O)Nc1cccc(NC(=O)c2ccccc2OC(F)(F)F)c1
1070 | CCOc1ccccc1NC(=O)c1cccc(NC(=O)C2CC2)c1
222 | COc1ccccc1C(=O)Nc1cccc(NC(=O)c2ccccc2)c1
491 | CCOc1cccc(NC(=O)c2cccc(NC(=O)C3CCCC3)c2)c1
1300 | CC(C1CC2CCC1C2)n1c(-c2ccccn2)n[nH]c1=S (configuration not stated)
29.5 | CCOc1ccccc1NC(=O)c1cccc(NC(=O)c2ccccc2C(F)(F)F)c1
220 | CCOc1ccccc1NC(=O)c1cccc(NC(=O)c2ccc(C(F)(F)F)cc2)c1
18 | O=C(Nc1cccc(NC(=O)c2ccccc2)c1)c1ccccc1
29.6 | Cc1cccc(C(=O)Nc2cccc(NC(=O)c3cccc(C)c3)c2)c1

IC50 [nM] | Compound
1660 | CC(C1CC2CCC1C2)n1c(SCc2ccccc2)nnc1-c1ccco1 (configuration not stated)
27 | Cc1cccc(C(=O)Nc2cccc(NC(=O)c3ccncc3)c2)c1
328 | Cc1cccc(C(=O)Nc2cccc(NC(=O)c3ccccc3C(C)C)c2)c1
106 | COc1cccc(-c2nnc(S(C)(=O)=O)n2C(C)C2CC3CCC2C3)c1 (configuration not stated)
606 | S=c1[nH]nc(-c2ccco2)n1CC1CCCCC1
1180 | CC(C1CC2CCC1C2)n1c(-c2ccco2)nnc1C(F)(F)F (configuration not stated)
567 | CC(c1ccccc1)n1c(-c2ccco2)n[nH]c1=S (configuration not stated)
140 | CCOc1ccccc1NC(=O)c1cccc(NC(=O)c2ccccc2C)c1
110 | COc1cc(OC)cc(-c2n[nH]c(=S)n2C(C)C2CC3CCC2C3)c1 (configuration not stated)
143 | Cc1cccc(C(=O)Nc2cccc(NC(=O)c3ccco3)c2)c1
3 | COc1ccccc1C(=O)Nc1cccc(NC(=O)c2cccc3ccccc23)c1
18 | CC(C1CC2CCC1C2)n1c(-c2cccs2)n[nH]c1=S (configuration not stated)
129 | CCOc1ccccc1NC(=O)c1cccc(NC(=O)C2CCCO2)c1 (configuration not stated)
915 | S=c1[nH]nc(-c2ccco2)n1CC1CC2CCC1C2 (configuration not stated)
23 | Cc1cccc(C(=O)Nc2cccc(NC(=O)c3ccccc3Cl)c2)c1
238 | COc1ccccc1NC(=O)c1cccc(NC(=O)C2CCCC2)c1
259 | CN(C)c1ccc(C(=O)Nc2cccc(NC(=O)c3ccccc3)c2)cc1
145 | Cc1cccc(C(=O)Nc2cccc(NC(=O)c3ccc(N(C)C)cc3)c2)c1
9.67 | COc1ccccc1C(=O)Nc1cccc(NC(=O)c2ccccc2OC)c1
561 | CC(c1cccc2ccccc12)n1c(-c2ccco2)n[nH]c1=S (configuration not stated)
1 | CC(C)Oc1ccccc1C(=O)Nc1cccc(NC(=O)c2ccccc2OC(F)(F)F)c1
18 | CC(C1CC2CCC1C2)n1cnnc1-c1ccco1 (configuration not stated)
6 | CC(C1CC2CCC1C2)N(C)C(=O)c1ccco1 (configuration not stated)
86 | COc1ccccc1NC(=O)c1cccc(NC(=O)C2CCCCC2)c1
66.9 | CCOc1ccccc1NC(=O)c1cccc(NC(=O)C2CCCCC2)c1

Same assay, conditions: KCNK3-expressing cells, FluxOR thallium flux fluorescence; at 3 µM (top of the series)

flux ratio, lower = inhibition | Compound
inactive | COc1ccc(-c2n[nH]c(=S)n2C(C)C2CC3CCC2C3)cc1 (configuration not stated)
inactive | CC(C1CC2CCC1C2)n1c(SCC#N)nnc1-c1cccs1 (configuration not stated)
inactive | Cc1ccc(C(=O)Nc2cccc(NC(=O)c3ccccc3)c2)cc1
inactive | CC(C1CC2CCC1C2)n1c(SC(F)F)nnc1-c1ccco1 (configuration not stated)
inactive | Cc1cccc(NC(=O)c2cccc(NC(=O)c3ccccc3)c2)c1
inactive | COc1cccc(Cc2n[nH]c(=S)n2C(C)C2CC3CCC2C3)c1 (configuration not stated)
inactive | CC(C)(C)c1ccc(C(=O)Nc2cccc(NC(=O)c3ccccc3)c2)cc1
inactive | CC(C1CC2CCC1C2)n1c(-c2ccsc2)n[nH]c1=S (configuration not stated)
inactive | O=C(Nc1cccc(NC(=O)c2ccc(C(F)(F)F)cc2)c1)c1ccccc1
inactive | O=C(Nc1cccc(NC(=O)c2ccc(Cl)cc2)c1)c1ccccc1
inactive | Cc1cccc(-c2n[nH]c(=S)n2C(C)C2CC3CCC2C3)c1 (configuration not stated)
inactive | Cc1cccc(C(=O)Nc2cccc(NC(=O)c3ccccc3C(F)(F)F)c2)c1
